An excerpt weighted towards active compounds, which were near 6.4% of everything screened.
CHOP inhibitor: blocks CHOP induction under ER stress. CHO-K1 CHOP-promoter luciferase, tunicamycin-induced, 15-18 h. inhibition, % at 10 µM. 220,000 tested, 3.8% active;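 active means compounds that reduced the stress-induced luciferase reporter signal by more than about 70% of percent inhibition, limit read from the data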;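 further: 0% = tunicamycin plus vehicle and 100% = wells without tunicamycin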
EBV gp42 inh: inhibitors of Epstein-Barr virus glycoprotein 42 | Fluorescence polarization binding assay, mP read-out | inhibition, % (tested at 21.74 µM) | 220,000 tested, 0.42% active | AID 1085; in the data active means inhibition above about 50%
Target sequence (Q1HVG2 whole entry, looked up): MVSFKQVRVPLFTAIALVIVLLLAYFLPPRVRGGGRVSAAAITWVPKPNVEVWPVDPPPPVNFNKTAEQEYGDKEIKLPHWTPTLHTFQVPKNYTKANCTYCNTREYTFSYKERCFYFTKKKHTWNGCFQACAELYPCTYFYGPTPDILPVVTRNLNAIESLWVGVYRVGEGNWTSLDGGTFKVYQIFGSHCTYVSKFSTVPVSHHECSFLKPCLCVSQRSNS
MPTP block: inhibitors of mitochondrial permeability transition pore; isolated mouse mitochondria, Ca2+ swelling absorbance, 30 min; inhibition, % at 10 µM; 360,000 tested, 1.4% active;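 active means inhibition of 50% or more, scaled per plate between neutral and stimulator controls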;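 further: 0% = DMSO wells given calcium and 100% = 1 mM EGTA wells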
Tb MetRS inh: Trypanosoma brucei MetRS inhibition; purified T. brucei MetRS, ATP depletion, Kinase-Glo luminescence; 360,000 tested, 0.4% active; inhibition, % at 11.9 µM;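 active means inhibition above a per-plate cutoff of the control wells' mean inhibition plus 3 SD, cut at about 5.5% in these data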;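 further: 0% = DMSO wells median and 100% = median of wells with control inhibitor compound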
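Material: T. brucei methionyl-tRNA synthetase, purified; reagent: substrates ATP, L-methionine and bulk Escherichia coli tRNA; dosing: 11.9 µM single point; timing: 15 min plus 2 h at 25 °C; detection: luminescence of leftover ATP; evaluation: % inhibition; control set: DMSO-only wells as low control; replicates: singlicate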
WT yeast gro inh: growth inhibition of WT yeast, mitochondrial fusion screen; 190,000 tested, 2.1% active; mitochondrial fusion phenotypic screen, WT strain; inhibition, % at 10 µM; AID 1362; in the data active means inhibition above about 58%; tested in S. cerevisiae
NR3A LBD binder: modulates the human NR3A ligand-binding domain. NR3A LBD differential scanning fluorimetry, Tm shift; 0% = protein alone, 100% = glycine-bound protein. Tm shift relative to glycine control, % at 25 µM. 340,000 tested, 2.5% active;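 active means melting temperature shift of at least 10% of the positive control shift, at one fixed dose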
An asterisk follows results filed as active; / = not tested or not shown.

SMILES	CHOP inhibitor	EBV gp42 inh	MPTP block	Tb MetRS inh	WT yeast gro inh	NR3A LBD binder
Nc1ccc(Cc2ccccn2)cc1	24.0	-5.6	-1.1	-0.8	-6.8	-0.9
CCC(C)/C(C)=N/NC(=O)c1ccc(COc2ccc(Cl)c(C)c2)cc1 (configuration not stated)	53.9	3.1	47.3	-0.9	72.3*	0.0
Cc1nc2ccccc2n1CCc1nc2c3ccccc3nc(SCC#N)n2n1	-26.4	-23.2	/	/	-5.2	/
COc1ccc(C(=O)NNC(=S)NC(=O)c2cc(-c3ccccc3)nc3ccccc23)cc1	34.6	39.9	34.4	-0.2	-27.0	14.3*
C=CCN(CC=C)C(=O)c1c(OC)cccc1OC	-2.9	4.0	0.0	-0.6	-7.3	-0.8
Cc1ccc(C=C2C(Cl)=C(Cl)C(Cl)=C2Cl)cc1	106.9*	-11.2	/	/	/	-2.2
Cc1cccc(N2CCN(C(=O)C34CC5CC(CC(C5)C3)C4)CC2)c1C	71.8*	-30.9	25.7	1.2	88.0*	2.7
O=C(Nc1ccc2c(c1)OCO2)O[C@@H]1C[C@H]2CCCC(=O)N3CC[C@@H](C1)[C@@H]23	/	/	-0.7	0.2	/	-2.6
COC(=O)c1cccc(-n2nnnc2SCC(=O)Nc2nc3c(s2)CCCC3)c1	88.0*	-10.5	-15.4	-0.3	0.9	-13.3
CCOc1cccc(OCCOCCOc2ccccc2C(C)=O)c1	10.7	-7.9	-0.7	-0.7	9.9	1.9
Cc1cccc(N=Nc2c(C)c(C#N)c(O)[nH]c2=O)c1	-16.0	-36.2	0.2	0.0	-0.1	-0.8
O=C(CC(=O)c1ccccc1)Nc1ccc([N+](=O)[O-])cc1	/	/	37.9	0.0	/	19.6*
CCCn1c(C)nc2c(c1=O)c1nc3ccccc3nc1n2CCC1=CCCCC1	89.4*	-17.5	1.4	-1.2	4.3	1.9
CN1C=CC(=C2C(=O)c3ccccc3C2=O)C=C1	16.8	-3.3	/	/	3.5	/
O=C(CSc1nc2ccccc2c(=O)n1-c1ccc(Cl)cc1)c1ccco1	74.0*	-17.6	1.3	-0.8	7.1	-10.8
C[C@H]1CN(S(=O)(=O)c2c(F)cccc2F)CCN1S(=O)(=O)c1ccc2c(c1)OCCO2	/	/	-1.0	-0.2	/	10.6*
COc1c2occc2cc2ccc(=O)oc12	-2.6	-19.1	13.3	-2.0	21.3	-3.1
CCN(CC)c1ccc2cc(-c3nc(-c4ccc(OC)cc4)cs3)c(=O)oc2c1	22.2	91.8*	/	/	5.7	5.7
O=C(Nc1ccc([N+](=O)[O-])cc1)C(=O)Nc1cccc(C(=O)O)c1	102.0*	-8.4	0.9	-0.9	/	0.4
O=C(NC(=S)Nc1ccccc1N1CCCC1)c1ccc(F)cc1	-2.4	-1.3	0.5	-0.3	49.7	-6.4
O=C1CC(SCCc2nc3ccccc3[nH]2)C(=O)N1c1ccc(Cl)cc1 (configuration not stated)	0.7	-15.2	-1.4	21.2*	-10.9	-6.0
Cc1onc(-c2ccccc2)c1-c1nnc(COC(=O)c2ccc(F)cc2)o1	/	/	0.3	-0.2	/	/
Cc1c(NC(=O)C2CCCN2S(=O)(=O)c2ccccc2)c(=O)n(-c2ccccc2)n1C (configuration not stated)	26.7	5.3	-2.2	-1.8	8.2	0.5
CN(C)C(=O)CCc1ccc2c3c([nH]c2c1)[C@]1(C)[C@@H](C(=O)N2CCCCC2)C[C@H](CC(=O)NCCc2ccccn2)C(=O)N1CC3	/	/	2.1	1.2	/	2.1
N/C(=N\OC(=O)Nc1ccccc1)c1ncc([N+](=O)[O-])s1	-50.5	-16.0	3.8	0.3	/	35.8*
SMILES	CHOP inhibitor	EBV gp42 inh	MPTP block	Tb MetRS inh	WT yeast gro inh	NR3A LBD binder
COC(=O)Oc1ccc(/C=N/NC(=O)CSCc2ccc(Cl)cc2)cc1OC	78.3*	-12.2	8.4	-0.3	3.0	-3.2
Cc1ccc(C)n1-n1c(C)nc2sc(-c3ccccc3)cc2c1=O	76.9*	5.2	0.5	-1.4	31.2	-1.7
Oc1[nH]c2ccc(Br)cc2c1N=NC(=S)NCC1CCCO1 (configuration not stated)	94.5*	-7.0	7.9	-0.3	/	-5.2
O=C(NCCCCNC(=O)c1ccc(Br)cc1)c1ccc(Br)cc1	/	/	0.8	-0.2	/	-0.3
Cc1ccc(-c2cc(-c3ccccc3)c(C#N)c(N)n2)o1	95.1*	12.5	0.4	0.3	64.9*	-8.8
CCCCP(=O)(CCCC)c1ccccc1C(=O)O	-5.2	-24.4	/	-1.0	1.6	12.2*
CCC(=O)Nc1ccc(Br)c(Cl)c1	25.5	-12.3	3.3	0.1	90.6*	1.5
Cc1cnc(NC(=O)c2cc3c(C)nn(-c4ccccc4)c3s2)s1	86.5*	-5.5	1.5	-0.8	9.0	-1.6
CC(=O)Nc1ccccc1N(CC(O)Cn1c2ccccc2c2ccccc21)S(=O)(=O)c1ccc(C)cc1 (configuration not stated)	30.5	0.1	19.3	0.3	15.1	12.6*
CCC(C)[C@H](NS(=O)(=O)c1ccc(C)cc1)C(=O)N1CCC(C(=O)N[C@@H](Cc2ccccc2)C(=O)O)CC1 (some centres not stated)	/	/	-1.5	-0.4	/	13.4*
O=C(NC(=S)Nc1ccccn1)c1cncc(Br)c1	-20.1	-7.7	1.6	-0.4	20.6	-1.5
COC(=O)c1cc(-n2cccc2)ccc1N1CCOCC1	6.4	-2.8	3.5	0.3	/	0.9
Cc1nc2ccc(S(=O)(=O)Nc3cccc(-c4nc5cccnc5s4)c3)cc2s1	-3.1	3.8	1.3	-0.5	71.5*	-12.2
CCOC(=O)c1c(Nc2ccccc2)sc(/C=C2\C=Nc3ccccc32)c1O	-58.7	-29.9	22.4	0.1	11.1	-0.5
CCCCOc1cccc(C(=O)Nc2ccc(NC(=O)c3cccs3)cc2)c1	/	/	1.4	-0.6	/	21.9*
CC(=O)c1cccc(NC(=O)N2C3CCC2CC(O)(c2cccnc2)C3)c1 (configuration not stated)	49.7	2.4	-2.5	-0.3	0.9	5.0
COc1ccc(-c2cc(C(=O)N3CCCCCC3)c3ccccc3n2)cc1OC	/	/	-0.1	-0.2	/	/
Cc1cccc(-c2cc(C(=O)N3CCCc4ccccc43)c3ccccc3n2)c1	9.8	-27.6	0.6	0.2	39.3	-6.5
COc1c(Cl)cc(Cl)cc1C(=O)Nc1ccc(NC(=O)c2cccs2)cc1	50.0	4.2	0.2	0.0	26.2	213.9*
COc1ccc(CC(=O)OCn2nnc3ccccc3c2=O)cc1OC	11.0	-13.7	1.7	-0.6	/	1.6
Cc1ccccc1NC(=O)c1ccc2c(c1)C(=O)N(CCC(C)C)C2=O	78.8*	-25.6	-0.7	-0.4	2.8	-4.4
COC(=O)c1sccc1NC(=O)COc1ccccc1Cl	45.4	-7.7	-0.3	0.0	-13.1	1.4
COc1ccc(C(=O)CSc2ccc(-c3ccc(C)cc3)nn2)cc1	1.7	-31.2	2.7	-0.2	-23.5	0.8

Compound activity deposited in PubChem by several laboratories.
